Assay results published in ChEMBL document CHEMBL4689842, “EUbOPEN Chemogenomics Library wave 1” (2021).

System: Fibroblast
Assay: Multiplex assay against human fibroblast
Type: toxicity, cell-based
Method in brief: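 On a CQ1 microscope at 37°C and 5% CO2, live cells were imaged after compound addition. They had been stained at seeding with Hoechst33342, BioTracker Green Microtubule Cytoskeleton Dye, MitoTracker Red and Annexin V Alexa Fluor 680. CellPathfinder machine-learning gating assigned cells to Hoechst high-intensity objects or normal cells, normal cells to healthy, pyknosed or fragmented nuclei, and pyknosed cells to mitotic or apoptotic. Tubulin, mitochondrial-mass and membrane-permeability phenotypes are per cents of healthy-nucleus cells.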

[1] = 12 h, 1 µM, compound concentration 1 uM, replicate 1
[2] = 12 h, 1 µM, compound concentration 1 uM, replicate 2
[3] = 12 h, 10 µM, compound concentration 10 uM, replicate 1
[4] = 12 h, 10 µM, compound concentration 10 uM, replicate 2
[5] = 24 h, 1 µM, compound concentration 1 uM, replicate 1
[6] = 24 h, 1 µM, compound concentration 1 uM, replicate 2
[7] = 24 h, 10 µM, compound concentration 10 uM, replicate 1
[8] = 24 h, 10 µM, compound concentration 10 uM, replicate 2
[9] = 48 h, 1 µM, compound concentration 1 uM, replicate 1
[10] = 48 h, 1 µM, compound concentration 1 uM, replicate 2
[11] = 48 h, 10 µM, compound concentration 10 uM, replicate 1
[12] = 48 h, 10 µM, compound concentration 10 uM, replicate 2

Nc1ccc(C(=O)Nc2cccc(-c3nc(N4CCOCC4)c4oc5ncccc5c4n3)c2)cn1
Population Apoptotic (%) [1]: 63% | Population Fragmented Nuclei (%) [1]: 24% | Population Healthy Nuclei (%) [1]: 43% | Population Hoechst High Intensity Objects (%) [1]: 14% | Population Mitochondria Different-Phenotype (%) [1]: 4% | Population Mitotic Cells (%) [1]: 36% | Population Normal (%) [1]: 85% | Population Pyknosed Nuclei (%) [1]: 31% | Population Tubulin-Different-Phenotype (%) [1]: 60% | Total Cell Count [1]: 134 | Population Apoptotic (%) [2]: 9% | Population Fragmented Nuclei (%) [2]: 20% | Population Healthy Nuclei (%) [2]: 61% | Population Hoechst High Intensity Objects (%) [2]: 10% | Population Mitochondria Different-Phenotype (%) [2]: 21% | Population Mitotic Cells (%) [2]: 90% | Population Normal (%) [2]: 89% | Population Pyknosed Nuclei (%) [2]: 17% | Population Tubulin-Different-Phenotype (%) [2]: 28% | Total Cell Count [2]: 55 | Population Apoptotic (%) [3]: 54% | Population Fragmented Nuclei (%) [3]: 57% | Population Healthy Nuclei (%) [3]: 28% | Population Hoechst High Intensity Objects (%) [3]: 41% | Population Mitochondria Different-Phenotype (%) [3]: 9% | Population Mitotic Cells (%) [3]: 45% | Population Normal (%) [3]: 58% | Population Pyknosed Nuclei (%) [3]: 13% | Population Tubulin-Different-Phenotype (%) [3]: 80% | Total Cell Count [3]: 554 | Population Apoptotic (%) [4]: 51% | Population Fragmented Nuclei (%) [4]: 62% | Population Healthy Nuclei (%) [4]: 15% | Population Hoechst High Intensity Objects (%) [4]: 19% | Population Mitochondria Different-Phenotype (%) [4]: 76% | Population Mitotic Cells (%) [4]: 48% | Population Normal (%) [4]: 80% | Population Pyknosed Nuclei (%) [4]: 22% | Population Tubulin-Different-Phenotype (%) [4]: 90% | Total Cell Count [4]: 69 | Population Apoptotic (%) [5]: 38% | Population Fragmented Nuclei (%) [5]: 38% | Population Healthy Nuclei (%) [5]: 39% | Population Hoechst High Intensity Objects (%) [5]: 16% | Population Mitochondria Different-Phenotype (%) [5]: 3% | Population Mitotic Cells (%) [5]: 61% | Population Normal (%) [5]: 83% | Population Pyknosed Nuclei (%) [5]: 21% | Population Tubulin-Different-Phenotype (%) [5]: 64% | Total Cell Count [5]: 169 | Population Apoptotic (%) [6]: 21% | Population Fragmented Nuclei (%) [6]: 28% | Population Healthy Nuclei (%) [6]: 52% | Population Hoechst High Intensity Objects (%) [6]: 5% | Population Mitochondria Different-Phenotype (%) [6]: 42% | Population Mitotic Cells (%) [6]: 78% | Population Normal (%) [6]: 95% | Population Pyknosed Nuclei (%) [6]: 18% | Population Tubulin-Different-Phenotype (%) [6]: 27% | Total Cell Count [6]: 57 | Population Apoptotic (%) [7]: 68% | Population Fragmented Nuclei (%) [7]: 53% | Population Healthy Nuclei (%) [7]: 32% | Population Hoechst High Intensity Objects (%) [7]: 46% | Population Mitochondria Different-Phenotype (%) [7]: 30% | Population Mitotic Cells (%) [7]: 31% | Population Normal (%) [7]: 53% | Population Pyknosed Nuclei (%) [7]: 13% | Population Tubulin-Different-Phenotype (%) [7]: 76% | Total Cell Count [7]: 514 | Population Apoptotic (%) [8]: 84% | Population Fragmented Nuclei (%) [8]: 60% | Population Healthy Nuclei (%) [8]: 5% | Population Hoechst High Intensity Objects (%) [8]: 19% | Population Mitochondria Different-Phenotype (%) [8]: 100% | Population Mitotic Cells (%) [8]: 15% | Population Normal (%) [8]: 80% | Population Pyknosed Nuclei (%) [8]: 34% | Population Tubulin-Different-Phenotype (%) [8]: 100% | Total Cell Count [8]: 80 | Population Apoptotic (%) [9]: 66% | Population Fragmented Nuclei (%) [9]: 47% | Population Healthy Nuclei (%) [9]: 45% | Population Hoechst High Intensity Objects (%) [9]: 17% | Population Mitochondria Different-Phenotype (%) [9]: 0% | Population Mitotic Cells (%) [9]: 33% | Population Normal (%) [9]: 82% | Population Pyknosed Nuclei (%) [9]: 7% | Population Tubulin-Different-Phenotype (%) [9]: 60% | Total Cell Count [9]: 190 | Population Apoptotic (%) [10]: 0% | Population Fragmented Nuclei (%) [10]: 58% | Population Healthy Nuclei (%) [10]: 41% | Population Hoechst High Intensity Objects (%) [10]: 25% | Population Mitochondria Different-Phenotype (%) [10]: 3% | Population Mitotic Cells (%) [10]: 0% | Population Normal (%) [10]: 74% | Population Pyknosed Nuclei (%) [10]: 0% | Population Tubulin-Different-Phenotype (%) [10]: 76% | Total Cell Count [10]: 205 | Population Apoptotic (%) [11]: 51% | Population Fragmented Nuclei (%) [11]: 51% | Population Healthy Nuclei (%) [11]: 25% | Population Hoechst High Intensity Objects (%) [11]: 49% | Population Mitochondria Different-Phenotype (%) [11]: 46% | Population Mitotic Cells (%) [11]: 48% | Population Normal (%) [11]: 50% | Population Pyknosed Nuclei (%) [11]: 23% | Population Tubulin-Different-Phenotype (%) [11]: 78% | Total Cell Count [11]: 516 | Population Apoptotic (%) [12]: 100% | Population Fragmented Nuclei (%) [12]: 82% | Population Healthy Nuclei (%) [12]: 14% | Population Hoechst High Intensity Objects (%) [12]: 67% | Population Mitotic Cells (%) [12]: 0% | Population Normal (%) [12]: 32% | Population Pyknosed Nuclei (%) [12]: 2% | Population Tubulin-Different-Phenotype (%) [12]: 73% | Total Cell Count [12]: 323

c1ccc2oc(-c3csc(C4CCN(Cc5nc6ncccc6[nH]5)CC4)n3)cc2c1
Population Apoptotic (%) [1]: 73% | Population Fragmented Nuclei (%) [1]: 30% | Population Healthy Nuclei (%) [1]: 55% | Population Hoechst High Intensity Objects (%) [1]: 15% | Population Membrane Permeable-Phenotype (%) [1]: 9% | Population Mitochondria Different-Phenotype (%) [1]: 10% | Population Mitotic Cells (%) [1]: 26% | Population Normal (%) [1]: 85% | Population Pyknosed Nuclei (%) [1]: 13% | Population Tubulin-Different-Phenotype (%) [1]: 12% | Total Cell Count [1]: 160 | Population Apoptotic (%) [2]: 25% | Population Fragmented Nuclei (%) [2]: 59% | Population Healthy Nuclei (%) [2]: 28% | Population Hoechst High Intensity Objects (%) [2]: 34% | Population Membrane Permeable-Phenotype (%) [2]: 15% | Population Mitochondria Different-Phenotype (%) [2]: 5% | Population Mitotic Cells (%) [2]: 75% | Population Normal (%) [2]: 65% | Population Pyknosed Nuclei (%) [2]: 11% | Population Tubulin-Different-Phenotype (%) [2]: 26% | Total Cell Count [2]: 103 | Population Apoptotic (%) [3]: 63% | Population Fragmented Nuclei (%) [3]: 25% | Population Healthy Nuclei (%) [3]: 55% | Population Hoechst High Intensity Objects (%) [3]: 11% | Population Membrane Permeable-Phenotype (%) [3]: 3% | Population Mitochondria Different-Phenotype (%) [3]: 1% | Population Mitotic Cells (%) [3]: 36% | Population Normal (%) [3]: 88% | Population Pyknosed Nuclei (%) [3]: 19% | Population Tubulin-Different-Phenotype (%) [3]: 4% | Total Cell Count [3]: 190 | Population Apoptotic (%) [4]: 66% | Population Fragmented Nuclei (%) [4]: 65% | Population Healthy Nuclei (%) [4]: 28% | Population Hoechst High Intensity Objects (%) [4]: 35% | Population Membrane Permeable-Phenotype (%) [4]: 21% | Population Mitochondria Different-Phenotype (%) [4]: 0% | Population Mitotic Cells (%) [4]: 33% | Population Normal (%) [4]: 64% | Population Pyknosed Nuclei (%) [4]: 6% | Population Tubulin-Different-Phenotype (%) [4]: 0% | Total Cell Count [4]: 76 | Population Apoptotic (%) [5]: 50% | Population Fragmented Nuclei (%) [5]: 38% | Population Healthy Nuclei (%) [5]: 51% | Population Hoechst High Intensity Objects (%) [5]: 12% | Population Membrane Permeable-Phenotype (%) [5]: 10% | Population Mitochondria Different-Phenotype (%) [5]: 4% | Population Mitotic Cells (%) [5]: 50% | Population Normal (%) [5]: 87% | Population Pyknosed Nuclei (%) [5]: 9% | Population Tubulin-Different-Phenotype (%) [5]: 17% | Total Cell Count [5]: 165 | Population Apoptotic (%) [6]: 25% | Population Fragmented Nuclei (%) [6]: 64% | Population Healthy Nuclei (%) [6]: 28% | Population Hoechst High Intensity Objects (%) [6]: 39% | Population Membrane Permeable-Phenotype (%) [6]: 25% | Population Mitochondria Different-Phenotype (%) [6]: 0% | Population Mitotic Cells (%) [6]: 75% | Population Normal (%) [6]: 60% | Population Pyknosed Nuclei (%) [6]: 7% | Population Tubulin-Different-Phenotype (%) [6]: 25% | Total Cell Count [6]: 92 | Population Apoptotic (%) [7]: 90% | Population Fragmented Nuclei (%) [7]: 26% | Population Healthy Nuclei (%) [7]: 59% | Population Hoechst High Intensity Objects (%) [7]: 11% | Population Membrane Permeable-Phenotype (%) [7]: 2% | Population Mitochondria Different-Phenotype (%) [7]: 0% | Population Mitotic Cells (%) [7]: 9% | Population Normal (%) [7]: 88% | Population Pyknosed Nuclei (%) [7]: 13% | Population Tubulin-Different-Phenotype (%) [7]: 2% | Total Cell Count [7]: 183 | Population Apoptotic (%) [8]: 100% | Population Fragmented Nuclei (%) [8]: 59% | Population Healthy Nuclei (%) [8]: 34% | Population Hoechst High Intensity Objects (%) [8]: 34% | Population Membrane Permeable-Phenotype (%) [8]: 13% | Population Mitochondria Different-Phenotype (%) [8]: 6% | Population Mitotic Cells (%) [8]: 0% | Population Normal (%) [8]: 65% | Population Pyknosed Nuclei (%) [8]: 6% | Population Tubulin-Different-Phenotype (%) [8]: 0% | Total Cell Count [8]: 67
